Assay results taken from ChEMBL document CHEMBL4725490, “Decreasing HepG2 Cytotoxicity by Lowering the Lipophilicity of Benzo[d]oxazolephosphinate Ester Utrophin Modulators” (ACS Med Chem Lett, 2020).
≈ marks a conversion by molar mass, not a printed value. Calls of active or inactive are those of the source. The calls are words filed in the database; no cut-off is given here.

Tests used:
[1] = Inhibition of firefly luciferase activity using ATP as substrate preincubated followed by substrate addition and measured after 15 mins by firefly luciferase reporter gene assay; design: species or system Photinus pyralis
Method in brief: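 Biochemical counter-screen measuring direct inhibition of recombinant firefly luciferase enzyme activity, used to flag interference in the H2K reporter assay.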

[2] = Lipophilicity, log D of the compound at pH 7.4; details: buffer
[3] = Kinetic aqueous solubility of the compound
[4] = Protein binding in mouse plasma
[5] = Half life in mouse hepatocyte; details: hepatocytes
[6] = Apparent permeability across apical to basolateral side in human Caco2 cells; details: Caco-2
[7] = Apparent permeability across basolateral to apical side in human Caco2 cells; details: Caco-2
[8] = test system: HepG2; assay: Cytotoxicity against human HepG2 cells assessed as reduction in cell viability incubated for 40 hrs by cell titer glo assay; format: ADME, cell-based; details: HepG2, 40 h
[9] = organism: Mus musculus; assay: Modulation activity of utrophin in dystrophic mouse muscle cells assessed increase in utrophin protein level by western blot analysis relative to control; details: filed as modulator
Method in brief: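 LUmdx dystrophic mouse muscle cells were treated with compound, and utrophin protein was quantified by Western blot. Values are fold increase in utrophin level.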

[10] = Intrinsic clearance in mouse hepatocyte; details: hepatocytes

| IC50 [1] | logD [2] | solubility kinetic [3] | fraction unbound [4] | half-life [5] | IC50 ([1]; read-out: IC50) | Papp A→B [6] | Papp B→A [7] | Activity [9] | CLH [10] | Structure (SMILES) | IC50 [8] | PPB [4] |
| --- | --- | --- | --- | --- | --- | --- | --- | --- | --- | --- | --- | --- |
| Not Active | 1.98 | 699 µM (≈ 259 µg/mL) | 0.24 | 5 min |  |  |  |  |  | CCP(=O)(OC)c1ccc2nc(-c3cccnc3C(F)(F)F)oc2c1 (stereo not given) |  |  |
| Not Active | 2.2 | 854 µM (≈ 316 µg/mL) | 0.11 | 4 min |  |  |  |  |  | CCP(=O)(OC)c1ccc2oc(-c3cccnc3C(F)(F)F)nc2c1 (stereo not given) |  |  |
|  |  | 574 µM (≈ 219 µg/mL) | 0.02 | 154 min | > 30 µM | 17.2 ×10⁻⁶ cm/s | 16.2 ×10⁻⁶ cm/s |  |  | CCP(=O)(OC)c1ccc2nc(-c3ccc4c(c3)OC(F)(F)O4)oc2c1 (stereo not given) | 68.9 µM |  |
| Not Active | 2.44 | 477 µM (≈ 177 µg/mL) | 0.25 | > 240 min |  |  |  | Active |  | CCP(=O)(OC)c1ccc2oc(-c3cncc(C(F)(F)F)c3)nc2c1 (stereo not given) |  |  |
| Not Active | 2.08 | 487 µM (≈ 172 µg/mL) | 0.23 | > 240 min |  |  |  |  |  | CCP(=O)(OC)c1ccc2nc(-c3cncc(C(F)F)c3)oc2c1 (stereo not given) |  |  |
| Not Active |  |  |  | > 240 min |  | 12.3 ×10⁻⁶ cm/s | 11 ×10⁻⁶ cm/s |  |  | CCP(=O)(OC)c1ccc2oc(-c3ccnc(C(F)(F)F)c3)nc2c1 (stereo not given) | 200 µM |  |
|  | 3.09 | > 250 µM | 0.06 | 20 min | 2.48 µM | 14.2 ×10⁻⁶ cm/s | 10.1 ×10⁻⁶ cm/s |  |  | CCP(=O)(OC)c1ccc2oc(-c3cccc(C(F)F)c3)nc2c1 (stereo not given) |  |  |
| Not Active | 3.2 | 8.4 µM (≈ 3.09 µg/mL) | 0.04 | 37 min |  | 18.1 ×10⁻⁶ cm/s | 15.9 ×10⁻⁶ cm/s |  |  | CCP(=O)(OC)c1ccc2nc(-c3cccc(OC(F)F)c3)oc2c1 (stereo not given) |  |  |
|  | 3.19 | > 250 µM | 0.04 | < 3 min | 0.088 µM | 15.7 ×10⁻⁶ cm/s | 12.6 ×10⁻⁶ cm/s |  |  | CCP(=O)(OC)c1ccc2oc(-c3cccc(OC)c3)nc2c1 (stereo not given) |  |  |
|  | 2.8 | > 250 µM | 0.03 | < 3 min | 5.73 µM | 16.2 ×10⁻⁶ cm/s | 11.2 ×10⁻⁶ cm/s |  |  | CCP(=O)(OC)c1ccc2oc(-c3ccccc3C(F)F)nc2c1 (stereo not given) |  |  |
|  | 2.4 | 576 µM (≈ 220 µg/mL) | 0.02 | 154 min | 23.6 µM | 12.7 ×10⁻⁶ cm/s | 11.7 ×10⁻⁶ cm/s |  |  | CCP(=O)(OC)c1ccc2oc(-c3ccc4c(c3)OC(F)(F)O4)nc2c1 (stereo not given) |  |  |
| Not Active | 3.33 | 446 µM (≈ 157 µg/mL) | 0.03 | < 3 min |  |  |  |  | > 250 µL/min/10^6 cells | CCP(=O)(OC)c1ccc2nc(-c3ccccc3C(F)F)oc2c1 (stereo not given) |  |  |
| Not Active | 2.98 | 556 µM (≈ 195 µg/mL) | 0.04 |  |  |  |  | Active |  | CCP(=O)(OC)c1ccc2nc(-c3ccc(C(F)F)cc3)oc2c1 (stereo not given) |  |  |
|  |  | 265 µM (≈ 87.8 µg/mL) |  |  | 0.19 µM | 13.3 ×10⁻⁶ cm/s | 10.7 ×10⁻⁶ cm/s |  |  | CCP(=O)(OC)c1ccc2oc(-c3ccc(OC)cc3)nc2c1 (stereo not given) | 200 µM |  |
|  | 2.2 | 733 µM (≈ 270 µg/mL) | 0.14 | > 240 min | > 30 µM | 22.3 ×10⁻⁶ cm/s | 20.6 ×10⁻⁶ cm/s | Active |  | CCP(=O)(OC)c1ccc2oc(-c3ccnc(OC(F)F)c3)nc2c1 (stereo not given) | 200 µM |  |
| Not Active | 1.86 | 440 µM (≈ 155 µg/mL) | 0.26 | > 240 min |  |  |  |  |  | CCP(=O)(OC)c1ccc2oc(-c3cncc(C(F)F)c3)nc2c1 (stereo not given) |  |  |
|  | 2.6 | 834 µM (≈ 307 µg/mL) | 0.07 | > 240 min | > 30 µM | 21.8 ×10⁻⁶ cm/s | 16.9 ×10⁻⁶ cm/s |  |  | CCP(=O)(OC)c1ccc2nc(-c3ccnc(OC(F)F)c3)oc2c1 (stereo not given) |  |  |
| Not Active | 2.41 | 603 µM (≈ 223 µg/mL) | 0.2 | > 240 min |  |  |  |  |  | CCP(=O)(OC)c1ccc2nc(-c3cncc(C(F)(F)F)c3)oc2c1 (stereo not given) |  |  |
| Not Active | 3.06 | 530 µM (≈ 186 µg/mL) | 0.02 |  |  |  |  |  |  | CCP(=O)(OC)c1ccc2oc(-c3ccc(C(F)F)cc3)nc2c1 (stereo not given) |  |  |
| Not Active | 2.45 | 366 µM (≈ 134 µg/mL) | 0.03 | < 3 min |  | 18.8 ×10⁻⁶ cm/s | 15.7 ×10⁻⁶ cm/s |  |  | CCP(=O)(OC)c1ccc2oc(-c3ccccc3OC(F)F)nc2c1 (stereo not given) |  |  |
| Not Active | 3.4 | 518 µM (≈ 191 µg/mL) | 0.03 | 13 min |  |  |  |  |  | CCP(=O)(OC)c1ccc2oc(-c3ccc(F)cc3C(F)F)nc2c1 (stereo not given) |  |  |
|  |  |  |  | 13 min | > 30 µM | 13.3 ×10⁻⁶ cm/s | 9.37 ×10⁻⁶ cm/s |  |  | CCP(=O)(OC)c1ccc2oc(-c3cccc(OC(F)F)c3)nc2c1 (stereo not given) |  |  |
| Not Active | 3.59 | 469 µM (≈ 173 µg/mL) | 0.03 | 38 min |  | 12.3 ×10⁻⁶ cm/s | 11.5 ×10⁻⁶ cm/s |  |  | CCP(=O)(OC)c1ccc2nc(-c3ccc(F)cc3C(F)F)oc2c1 (stereo not given) |  |  |

| Structure (SMILES) | IC50 [1] | logD [2] | solubility kinetic [3] | fraction unbound [4] | half-life [5] | IC50 ([1]; read-out: IC50) | Papp A→B [6] | Papp B→A [7] | Activity [9] | CLH [10] | IC50 [8] | PPB [4] |
| --- | --- | --- | --- | --- | --- | --- | --- | --- | --- | --- | --- | --- |
| CCP(=O)(OC)c1ccc2oc(-c3cccc(C(F)(F)F)c3)nc2c1 (stereo not given) |  |  |  |  |  | 12.1 µM |  |  |  |  |  |  |
| CCP(=O)(OC)c1ccc2oc(-c3ccc(F)cc3)nc2c1 (stereo not given) |  | 2.8 | 378 µM (≈ 121 µg/mL) |  |  | 0.115 µM | 18 ×10⁻⁶ cm/s | 15.7 ×10⁻⁶ cm/s |  |  | 200 µM | 95% |
